Assay outcomes: PubChem BioAssay, Johns Hopkins Ion Channel Center
In the library only some 3.7% were active in any assay of this set; here they are far more common.
KCNQ1 block: inhibitors of human KCNQ1 potassium channel; P51787; CHO-K1 KCNQ1, FluxOR thallium flux fluorescence; stronger effect = higher value; B-score at 10 µM; hit rate 1.3% among 310,000;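 active = compounds whose thallium flux B-score, printed positive for inhibition, exceeds three library SD while starting fluorescence stays within three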;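 also: channel opened by potassium depolarization with thallium stimulus after 20 min compound exposure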
Target sequence (P51787 whole entry, looked up): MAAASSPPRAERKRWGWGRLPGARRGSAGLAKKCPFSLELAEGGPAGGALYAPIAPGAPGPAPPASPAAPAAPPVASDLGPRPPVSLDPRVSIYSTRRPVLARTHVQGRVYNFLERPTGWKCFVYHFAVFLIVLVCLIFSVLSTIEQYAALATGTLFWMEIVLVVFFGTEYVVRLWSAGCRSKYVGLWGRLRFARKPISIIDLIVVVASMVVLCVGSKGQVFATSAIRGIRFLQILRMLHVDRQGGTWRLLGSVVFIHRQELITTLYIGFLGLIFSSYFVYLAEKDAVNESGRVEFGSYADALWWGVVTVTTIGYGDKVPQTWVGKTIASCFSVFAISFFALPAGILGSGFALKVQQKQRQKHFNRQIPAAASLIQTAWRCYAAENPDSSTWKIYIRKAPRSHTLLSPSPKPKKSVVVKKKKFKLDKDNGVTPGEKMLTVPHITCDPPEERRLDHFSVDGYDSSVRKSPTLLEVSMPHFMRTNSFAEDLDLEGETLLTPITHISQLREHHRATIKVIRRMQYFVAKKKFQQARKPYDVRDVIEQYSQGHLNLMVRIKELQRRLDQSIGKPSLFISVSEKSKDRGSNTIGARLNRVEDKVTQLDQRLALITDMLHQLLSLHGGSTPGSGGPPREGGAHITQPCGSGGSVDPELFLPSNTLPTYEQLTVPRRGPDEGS
KCNK9 inh: blocks the human KCNK9 two-pore domain potassium channel; Q9NPC2; HEK293 KCNK9, FluxOR thallium flux fluorescence; stronger effect = lower value; B-score at 10 µM; hit rate 1.2% among 310,000; AID 488922;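 active = ratio B-score over 3 SD below the library mean, with starting fluorescence within 5 SD of its mean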;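 also: negative B-score means less thallium flux so channel inhibition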
Kir21 inh: Kir2.1 (mouse) channel inhibition; P35561; HEK293-Kir2.1, FluxOR thallium flux fluorescence; stronger effect = lower value; B-score at 10 µM; hit rate 0.85% among 310,000; AID 1672;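 active = fluorescence ratio B-score at or below minus 3 SD of library scores, with starting-brightness B-score within 2 SD, cut at about -4.2 in these data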;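 also: channel flux triggered by added potassium and thallium sulfate stimulus; B-score of peak minus minimum fluorescence over baseline after thallium stimulus; more negative B-score means stronger Kir2.1 block with less thallium influx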
KCNQ1 act: human KCNQ1 channel potentiation or activation; P51787; hit rate 0.35% among 310,000; AID 2648; B-score at 10 µM; CHO-K1 KCNQ1, thallium flux FluxOR fluorescence; stronger effect = higher value;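 active = fluorescence ratio B-score, a plate-corrected score, at least three library SD, with initial intensity B-score within 5 SD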
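System: Stable KCNQ1 CHO-K1 line | Incubation: 90 min dye loading and 20 min compound exposure, both at room temperature | Measure: Ratio B score | Medium: Assay buffer for compound exposure, DMSO matched across wells | Compound dosing: Single-concentration screen | Probe or stimulus: K+/Tl+ depolarizing stimulus | Measured by: Kinetic FluxOR fluorescence, 10 s baseline plus 110 s post-stimulus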
hERG rescue: hERG (human) protection from proarrhythmic block; CHO-hERG, FluxOR thallium flux, dofetilide IC70 present; hit rate 0.51% among 310,000; Q12809; activation (rescue from dofetilide block), less the hit threshold, % at 10 µM;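 active = activation above the mean of controls blocked by dofetilide plus 5 SD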;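 also: thallium influx through hERG after potassium depolarization seen as dye fluorescence rise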
KCNK3 inh: human KCNK3 channel inhibition, primary screen | O14649 | CHO-KCNK3 thallium flux, FluxOR fluorescence; stronger effect = lower value | B-score at 10 µM | hit rate 0.84% among 340,000 | AID 602410;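 active = B-score under library mean minus 4 SD, starting fluorescence ratio at most library mean plus 5 SD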;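 also: more negative B-score means stronger inhibition of thallium flux through KCNK3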
KCNK3 confirm: human KCNK3 channel inhibition, confirmation assay; shares compounds with KCNK3 inh; CHO-KCNK3 thallium flux, FluxOR fluorescence; 0% buffer, 100% carvedilol maximal block; ratio percent of control, % at 10 µM; hit rate 99% among 2,400; AID 651638;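 active = ratio percent of control, averaged over triplicates, above buffer control mean plus 5 SD, cut at about 64% in these data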;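 also: ratio is the fluorescence rise from min to max over baseline after thallium stimulus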
KCNK3 noninduced: activity in cells without induced KCNK3 expression | thallium flux ratio (lower = more inhibition) at 10 µM | non-induced KCNK3 parental cells, FluxOR thallium flux; stronger effect = lower value | hit rate 40% among 2,400 | shares compounds with KCNK3 inh;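 active = thallium flux ratio, averaged over three wells, more than 5 SD below the buffer control mean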;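 also: host cells are CHO cells without KCNK3 induction; ratio is peak minus trough fluorescence over baseline then normalized to buffer controls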
* marks the source's active call; other numbers are inactive results.

Results for COc1ccc(N2CCOCC2)c(NC(=O)c2cccc3ccccc23)c1 ?
KCNQ1 block: inactive; KCNK9 inh: inactive; Kir21 inh: -0.42; KCNQ1 act: inactive; hERG rescue: -7; KCNK3 inh: -9.5*; KCNK3 confirm: 108*; KCNK3 noninduced: inactive

Results for CCOC(=O)c1ccccc1NC(=O)Cc1ccc(S(=O)(=O)N2CCCC2)s1 ?
KCNK3 inh: inactive

Results for COc1ccc(CCC(=O)NC2CCCc3ccccc32)cc1OC (stereo not given) ?
KCNQ1 block: inactive; KCNK9 inh: inactive; Kir21 inh: -1.5; KCNQ1 act: inactive; hERG rescue: -3; KCNK3 inh: inactive

What do the screens show for `COc1ccc(OC)c(C2NC(=O)N(C)C(C)=C2C(=O)OCc2ccccc2)c1` (stereo not given)?
KCNQ1 block: inactive; KCNK9 inh: inactive; Kir21 inh: 1.2; KCNQ1 act: inactive; hERG rescue: -11; KCNK3 inh: -9.3*; KCNK3 confirm: 141*; KCNK3 noninduced: 0.11*

Results for COCCOC(=O)C1=C(C)N=C2SCCC(=O)N2C1c1ccc(C(=O)OC)cc1 (stereo not given) ?
KCNQ1 block: inactive; KCNK9 inh: inactive; Kir21 inh: 1.1; KCNQ1 act: inactive; hERG rescue: -3; KCNK3 inh: inactive

How did CCCOC(=O)c1ccc(NC(=O)CSC2=Nc3ccccc3C3CC=NN23)cc1 (stereo not given) do in these assays?
KCNQ1 block: inactive; KCNK9 inh: -7*; Kir21 inh: -0.85; KCNQ1 act: inactive; hERG rescue: -12; KCNK3 inh: -9*; KCNK3 confirm: 110*; KCNK3 noninduced: inactive

What do the screens show for `COCCN(C(=O)Nc1ccccc1OC)c1nc2ccccc2s1`?
KCNQ1 block: inactive; KCNK9 inh: inactive; Kir21 inh: -0.63; KCNQ1 act: inactive; hERG rescue: -9; KCNK3 inh: -11*; KCNK3 confirm: 114*; KCNK3 noninduced: inactive

How did COc1cccc2cc(C(C)N(CCCN3CCOCC3)C(=S)Nc3ccc(C)cc3)oc12 (stereo not given) do in these assays?
KCNQ1 block: inactive; KCNK9 inh: inactive; Kir21 inh: 0.38; KCNQ1 act: inactive; hERG rescue: -9; KCNK3 inh: -9.5*; KCNK3 confirm: 105*; KCNK3 noninduced: inactive

Results for CCCc1nnc(SCC(=O)Nc2ccccc2Cl)n1CC1CCCO1 (stereo not given) ?
KCNQ1 block: inactive; KCNK9 inh: inactive; Kir21 inh: 0.03; KCNQ1 act: inactive; hERG rescue: -3; KCNK3 inh: inactive

What do the screens show for `O=C(COc1cccc(NC(=O)c2cccc([N+](=O)[O-])c2)c1)c1ccc(Br)cc1`?
KCNQ1 block: inactive; KCNK9 inh: inactive; Kir21 inh: 0.47; KCNQ1 act: inactive; hERG rescue: -3; KCNK3 inh: -11*; KCNK3 confirm: 96*; KCNK3 noninduced: 0.15*

How did CCc1cc(-c2nc(N)ncc2-c2csc(C)n2)c(O)cc1OC do in these assays?
KCNQ1 block: inactive; KCNK9 inh: inactive; Kir21 inh: -2.7; KCNQ1 act: inactive; hERG rescue: -8; KCNK3 inh: inactive

Results for CN1CCN(c2nc(-c3cccnc3)nc3ccccc23)CC1 ?
KCNQ1 block: inactive; KCNK9 inh: inactive; Kir21 inh: 1.5; KCNQ1 act: inactive; hERG rescue: -14; KCNK3 inh: inactive

What do the screens show for `C=CSc1sc(Cl)c(N2CCOCC2)c1[N+](=O)[O-]`?
KCNQ1 block: inactive; KCNK9 inh: inactive; Kir21 inh: -0.97; KCNQ1 act: inactive; hERG rescue: -6; KCNK3 inh: inactive

How did Cc1ccsc1CN(C)C(=O)c1ccc(Oc2ccccc2)cc1 do in these assays?
KCNQ1 block: inactive; KCNK9 inh: -7.5*; Kir21 inh: -0.79; KCNQ1 act: inactive; hERG rescue: -16; KCNK3 inh: -9.9*; KCNK3 confirm: 113*; KCNK3 noninduced: inactive

What do the screens show for `CC(=O)Nc1cccc(NC(=O)CSc2ncc(-c3ccc(Cl)cc3)n2Cc2ccco2)c1`?
KCNQ1 block: 7*; KCNK9 inh: inactive; Kir21 inh: -0.48; KCNQ1 act: inactive; hERG rescue: -27; KCNK3 inh: -11*; KCNK3 confirm: 119*; KCNK3 noninduced: 0.14*

How did Clc1ccc(COc2ccccc2CNCc2cccnc2)cc1 do in these assays?
KCNQ1 block: inactive; KCNK9 inh: inactive; Kir21 inh: -2.1; KCNQ1 act: inactive; hERG rescue: -1; KCNK3 inh: inactive

Results for CCc1nnc(NC(=O)C2CCN(C(=O)c3ccco3)CC2)s1 ?
KCNQ1 block: inactive; KCNK9 inh: inactive; Kir21 inh: -0.85; KCNQ1 act: inactive; hERG rescue: -1; KCNK3 inh: -8.8*; KCNK3 confirm: 81*; KCNK3 noninduced: inactive

What do the screens show for `COc1ccc(Cn2nnnc2C(CC(C)C)N2CCN(c3ccccc3)CC2)cc1` (stereo not given)?
KCNQ1 block: inactive; KCNK9 inh: inactive; Kir21 inh: 1.5; KCNQ1 act: inactive; hERG rescue: -11; KCNK3 inh: -9*; KCNK3 confirm: 100*; KCNK3 noninduced: inactive

How did N#CC1(NC(=O)COC(=O)/C=C/c2ccc3ccccc3n2)CCCCC1 do in these assays?
KCNQ1 block: inactive; KCNK9 inh: inactive; Kir21 inh: -2.5; KCNQ1 act: inactive; hERG rescue: -11; KCNK3 inh: inactive

How did COc1ccc(NC2c3ccccc3C(=O)N2c2ccccn2)cc1Cl (stereo not given) do in these assays?
KCNQ1 block: inactive; KCNK9 inh: -7.5*; Kir21 inh: 1.8; KCNQ1 act: inactive; hERG rescue: -8; KCNK3 inh: -11*; KCNK3 confirm: 112*; KCNK3 noninduced: inactive

How did Cc1ccc(/C=C/c2nnc(-c3cccs3)o2)cc1 do in these assays?
KCNQ1 block: inactive; KCNK9 inh: inactive; Kir21 inh: 0.39; KCNQ1 act: inactive; hERG rescue: -14; KCNK3 inh: -8.8*; KCNK3 confirm: 84*; KCNK3 noninduced: inactive

What do the screens show for `CN(CC(=O)Nc1ccc(N2CCOCC2)cc1)C(=O)c1ccc(CS(C)(=O)=O)cc1`?
KCNK3 inh: inactive

What do the screens show for `O=C(CCSc1nc(-c2ccco2)cc(C(F)(F)F)n1)N1CCCc2ccccc21`?
KCNQ1 block: inactive; KCNK9 inh: inactive; Kir21 inh: -1.5; KCNQ1 act: inactive; hERG rescue: -6; KCNK3 inh: -9.9*; KCNK3 confirm: 100*; KCNK3 noninduced: inactive

How did CCOC(=O)c1c(NC(=O)C2COc3ccccc3O2)sc(C)c1C (stereo not given) do in these assays?
KCNQ1 block: inactive; KCNK9 inh: inactive; Kir21 inh: -0.91; KCNQ1 act: inactive; hERG rescue: -5; KCNK3 inh: -8.8*; KCNK3 confirm: 107*; KCNK3 noninduced: 0.14*
